Experimental data from ChEMBL document CHEMBL1128548, “Synthesis and evaluation of 5-amino-5,6,7,8-tetrahydroquinolinones as potential agents for the treatment of Alzheimer's disease” (J Med Chem, 1995).
Values joined by “and” are separate entries in the source; they are usually repeats but may differ in a detail not shown here. Equal entries are not always repeated. Active and inactive are the calls of the source.

Assays:
[1] = molecular target: T1, Acetylcholinesterase (Rattus norvegicus, UniProt P37136); assay: Acetylcholinesterase inhibitory activity in rat striatal homogenates
T1 sequence (P37136 whole entry): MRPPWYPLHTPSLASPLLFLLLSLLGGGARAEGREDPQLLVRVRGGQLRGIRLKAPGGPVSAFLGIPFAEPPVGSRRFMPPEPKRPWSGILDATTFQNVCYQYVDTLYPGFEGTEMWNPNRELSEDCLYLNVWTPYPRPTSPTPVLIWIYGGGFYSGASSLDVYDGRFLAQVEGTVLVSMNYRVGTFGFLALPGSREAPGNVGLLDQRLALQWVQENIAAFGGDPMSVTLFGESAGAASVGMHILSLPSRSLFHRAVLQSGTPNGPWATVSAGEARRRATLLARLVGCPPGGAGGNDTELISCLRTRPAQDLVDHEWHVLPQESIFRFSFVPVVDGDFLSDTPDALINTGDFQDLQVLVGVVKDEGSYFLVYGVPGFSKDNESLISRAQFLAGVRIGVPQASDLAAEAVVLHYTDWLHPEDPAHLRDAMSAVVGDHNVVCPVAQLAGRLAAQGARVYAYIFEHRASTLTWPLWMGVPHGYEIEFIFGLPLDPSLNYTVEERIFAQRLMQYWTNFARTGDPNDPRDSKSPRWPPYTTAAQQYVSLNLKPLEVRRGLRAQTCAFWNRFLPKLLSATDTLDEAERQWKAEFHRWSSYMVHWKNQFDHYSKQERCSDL

[2] = tested on: Mus musculus; assay: Active dose for reversal of Scopolamine dementia activity in mouse following s.c. administration.; assay type: functional
Procedure, shortened: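 Male CFW mice, 15 per group (vehicle/vehicle, scopolamine/vehicle, scopolamine/drug). Scopolamine hydrobromide 3.0 mg/kg sc 30 min before training, then test compound in distilled water 5 min before. One-trial dark passive avoidance, retested 24 h later without injection or shock. Cutoff is the second-longest scopolamine/vehicle latency. Dose is active when 20% of animals exceed cutoff. Test valid if cutoff <120 s.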

[3] = organism: Mus musculus; assay: Active dose for reversal of Scopolamine dementia(SDDA) activity in mouse; NA =' not active'; assay type: functional, organism-based
Procedure, shortened: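 Male CFW mice, 15 per group (vehicle/vehicle, scopolamine/vehicle, scopolamine/drug). Scopolamine hydrobromide 3.0 mg/kg sc 30 min before training, test compound in distilled water 5 min before. Step-through passive avoidance retested 24 h later without shock, recording latency. Cutoff is the second-longest scopolamine/vehicle latency. A dose is active if 20% of mice exceed the cutoff.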

| Structure (SMILES) | IC50 [1] | Active dose [2] | Active dose [3] |
| --- | --- | --- | --- |
| CC(C)=CCn1c2c(ccc1=O)C(NCCc1ccc(O)cc1)CCC2 (stereo not given) | 0.4 µM | – | – |
| NC1(Cc2ccccc2)CCCc2[nH]c(=O)ccc21 (stereo not given) | > 100 µM | – | – |
| CCCCCCn1c2c(ccc1=O)C(NCCc1ccc(Cl)c(Cl)c1)CCC2 (stereo not given) | 3.71 µM | – | – |
| Cn1c2c(ccc1=O)C(NCCc1ccc(C(F)(F)F)cc1)CCC2 (stereo not given) | 12.9 µM | – | – |
| CC(C)CCn1c2c(ccc1=O)C(NCCc1ccc(Cl)c(Cl)c1)CCC2 (stereo not given) | 2.34 µM | 3 mg/kg | – |
| CC(C)=CCn1c2c(ccc1=O)C(N)CCC2 (stereo not given) | > 100 µM | – | – |
| Cn1c2c(ccc1=O)C(NCCc1ccccc1)CCC2 (stereo not given) | 18.6 µM | 1 mg/kg | – |
| C=CCn1c2c(ccc1=O)C(NCCc1ccc(Cl)c(Cl)c1)CCC2 (stereo not given) | 9.21 µM | – | – |
| CC(C)=CCn1c2c(ccc1=O)C(NCCc1ccc(Cl)cc1Cl)CCC2 (stereo not given) | 0.79 µM | 1 mg/kg and 3 mg/kg | – |
| Cn1c2c(ccc1=O)C(C)(N)CCC2 (stereo not given) | > 100 µM | – | – |
| C=C(C)Cn1c2c(ccc1=O)C(NCCc1ccc(Cl)c(Cl)c1)CCC2 (stereo not given) | 5.32 µM | 3 mg/kg | – |
| CC(C)=CCn1c2c(ccc1=O)C(NCCc1ccc(F)c(F)c1)CCC2 (stereo not given) | 0.98 µM | – | – |
| CCCn1c2c(ccc1=O)C(NCCc1ccccn1)CCC2 (stereo not given) | 4.34 µM | – | inactive |
| CC(C)n1c2c(ccc1=O)C(NCCc1ccc(Cl)c(Cl)c1)CCC2 (stereo not given) | 34.5 µM | – | – |
| CC(C)Cn1c2c(ccc1=O)C(NCCc1ccc(Cl)c(Cl)c1)CCC2 (stereo not given) | 23.4 µM | – | – |
| COc1cccc(CCNC2CCCc3c2ccc(=O)n3CC=C(C)C)c1 (stereo not given) | 1.1 µM | – | – |
| Cn1c2c(ccc1=O)C(NCc1ccccc1)CCC2 (stereo not given) | > 100 µM | – | – |
| Oc1ccc2c(n1)CCCC2NCCc1ccccc1 (stereo not given) | > 100 µM | – | – |

| Structure (SMILES) | IC50 [1] | Active dose [2] | Active dose [3] |
| --- | --- | --- | --- |
| CC(C)=CCn1c2c(ccc1=O)C(NCCc1ccc(Cl)c(Cl)c1)CCC2 (stereo not given) | 0.51 µM | – | – |
| CCCn1c2c(ccc1=O)C(NCCc1c[nH]c3ccccc13)CCC2 (stereo not given) | 3.16 µM | 3 mg/kg | – |
| CCCn1c2c(ccc1=O)C(NCCC(C)(C)C)CCC2 (stereo not given) | 15.6 µM | – | – |
| CC(C)=CCn1c2c(ccc1=O)C(NCCc1cccc(Cl)c1)CCC2 (stereo not given) | 0.52 µM | – | inactive |
| CC(C)=CCn1c2c(ccc1=O)C(NCCc1ccc(Cl)c(C(F)(F)F)c1)CCC2 (stereo not given) | 0.79 µM | – | inactive |
| CCCCCCCCCCn1c2c(ccc1=O)C(NCCc1ccc(Cl)c(Cl)c1)CCC2 (stereo not given) | 33.7 µM | – | – |
| COc1ccc(CCNC2CCCc3c2ccc(=O)n3CC=C(C)C)cc1OC (stereo not given) | 1.64 µM | – | – |
| CC(C)=CCn1c2c(ccc1=O)C(NCCc1cc(Cl)cc(Cl)c1)CCC2 (stereo not given) | 0.8 µM | – | – |
| O=c1ccc2c(n1Cc1ccccc1)CCCC2NCCc1ccc(Cl)c(Cl)c1 (stereo not given) | 17.3 µM | – | – |
| CCCn1c2c(ccc1=O)C(NC1Cc3ccccc3C1)CCC2 (stereo not given) | 3.91 µM | 1 mg/kg | – |
| CC(C)=CCn1c2c(ccc1=O)C(NCCc1cc(Cl)ccc1Cl)CCC2 (stereo not given) | 1.36 µM | – | – |
| CCCn1c2c(ccc1=O)C(NCCc1cccs1)CCC2.O=C(O)/C=C/C(=O)O (stereo not given) | 5.97 µM | – | – |
| C/C=C1\[C@H]2C=C(C)C[C@]1(N)c1ccc(=O)[nH]c1C2 [HUPERZINE A] | 0.08 µM | – | – |
| O=c1ccc2c(n1CCc1ccccc1)CCCC2NCCc1ccc(Cl)c(Cl)c1 (stereo not given) | 50.4 µM | – | – |
| CC1(N)CCCc2nc(O)ccc21 (stereo not given) | > 100 µM | – | – |
| Cn1c2c(ccc1=O)C(NCCCc1ccccc1)CCC2 (stereo not given) | 48.4 µM | – | – |
| CC(C)=CCn1c2c(ccc1=O)C(NCCc1ccccc1Cl)CCC2 (stereo not given) | 0.52 µM | – | – |
| Cc1ccc(CCNC2CCCc3c2ccc(=O)n3C)cc1 (stereo not given) | 18.2 µM | – | – |
